Results pooled from the literature.
Target: Homeodomain-interacting protein kinase 1 (HIPK1, Homo sapiens, UniProt Q86Z02)

CNC(=O)c1ccc(Nc2ncc(C(F)(F)F)c(NCc3nccnc3N(C)S(C)(=O)=O)n2)cc1 — remaining binding (cell-free assay, competition with immobilised ligand; 0.1 µM): 27%
COc1cc(Nc2cnc(C#N)c(O[C@H](C)CN(C)C)n2)ncc1-c1cnn(C)c1 — remaining activity (enzyme activity, inhibitor, radiometric; 1 µM): 95%
O=C(O)c1ccc2c(c1)nc(Nc1ccccc1)c1ncncc12 — remaining activity (enzyme activity, inhibitor, radiometric; 1 µM): 11%
CNC(=O)Nc1ccc2c(c1)CC[C@@]21OC(=O)N(CC(=O)N(Cc2ccc(F)cc2)[C@@H](C)C(F)(F)F)C1=O — remaining binding (cell-free assay, competition with immobilised ligand; 1 µM): 85%
CNC(=O)c1cc(Oc2ccc(NC(=O)Nc3ccc(Cl)c(C(F)(F)F)c3)cc2)ccn1 — inhibition (enzyme activity, inhibitor; 10 µM): 61%
O=C(O)c1ccc2c(c1)nc(NCCc1cccc(Cl)c1)c1ccncc12 — remaining activity (enzyme activity, inhibitor, radiometric; 1 µM): 20%
C[C@H](c1ccc(F)cc1)N(Cc1cccc(C(=O)O)c1)C(=O)c1cnc2ccccc2c1 — remaining binding (cell-free assay, competition with immobilised ligand; 1 µM): 100%
O=C(O)c1ccc2c(c1)nc(Nc1ccc(Cl)cc1)c1ccncc12 — remaining activity (enzyme activity, inhibitor, radiometric; 1 µM): 6%
FC(F)c1nc2ccccc2n1-c1nc(N2CCOCC2)nc(N2CCOCC2)n1 — remaining activity (enzyme activity, inhibitor; 10 µM): 100%
CCCS(=O)(=O)Nc1ccc(F)c(C(=O)c2c[nH]c3ncc(-c4ccc(Cl)cc4)cc23)c1F — inhibition (enzyme activity, inhibitor; 1 µM): < 10%
Cc1ccc(C(=O)NCc2ccsc2)cc1C#Cc1cn(C(C)C)c2ncnc(N)c12 — activity vs control (enzyme activity, inhibitor; 1 µM): 106%
Cc1c[nH]c2nccc(Oc3c(F)cc(Nc4cc(Cl)nc(N)n4)cc3F)c12 — remaining binding (cell-free assay, competition with immobilised ligand; 0.1 µM): 100%
Cc1ccc(NC(=O)c2ccc(C)c(C(F)(F)F)c2)cc1C#Cc1nn(C2CCC(O)CC2)c2ncnc(N)c12 (centres unmarked) — remaining signal (cell-free assay; 10 µM): 107%
COc1cc2ncnc(Nc3ccc(F)c(Cl)c3)c2cc1OCCCN1CCOCC1 — remaining signal (cell-free assay; 0.5 µM): 97.6%
CC(=O)c1c(NS(C)(=O)=O)c2cc(-c3ccc(Cl)cc3)c(-c3ccc(Cl)cc3Cl)nc2n(C)c1=O — remaining binding (cell-free assay, competition with immobilised ligand; 1 µM): 96%
O=C(O)c1ccc2c(c1)nc(Nc1cccc(F)c1)c1ncncc12 — remaining activity (enzyme activity, inhibitor, radiometric; 1 µM): 3%
O=C(NCCCC1CCCCC1)c1ccc(CNC(=O)c2cnn(-c3ccccc3)c2C(F)(F)F)cc1 — remaining binding (cell-free assay, competition with immobilised ligand; 0.1 µM): 99%
COc1cc2ncnc(Nc3ccc(Oc4ccccc4)c(C)c3C)c2cc1OC — inhibition (enzyme activity, inhibitor; 1 µM): 3%
O=C1NC(=O)c2cc(Nc3ccc(F)cc3)c(Nc3ccc(F)cc3)cc21 — remaining signal (cell-free assay; 0.5 µM): 102%
O=C(O)c1ccc2c(c1)nc(Nc1ccc(F)c(Cl)c1)c1ccncc12 — remaining activity (enzyme activity, inhibitor, radiometric; 1 µM): 8%
Cn1nc(C(F)(F)F)cc1-c1cnc(N2CCc3cc(S(=O)(=O)Nc4c(F)cc(Cl)cc4F)cc(N4CCCC4=O)c32)nc1 — remaining binding (cell-free assay, competition with immobilised ligand; 1 µM): 87%
Cc1ccc(Nc2nccc(N(C)c3ccc4c(C)n(C)nc4c3)n2)cc1S(N)(=O)=O — inhibition (enzyme activity, inhibitor; 0.3 µM): 11%
FC(F)(F)Oc1cccc(-c2cnc3ccc(-c4ccncc4)nn23)c1 — activity vs control (enzyme activity, inhibitor, radiometric; 5 µM): 29%
COc1cccc(CCNc2nc3cc(C(=O)O)ccc3c3cncnc23)c1 — remaining activity (enzyme activity, inhibitor, radiometric; 1 µM): 36%
Cn1cc(Cl)c2c(Oc3c(F)cc(Nc4cc(Cl)nc(N)n4)cc3F)ccnc21 — remaining binding (cell-free assay, competition with immobilised ligand; 0.1 µM): 100%
O=C(O)c1ccc2c(c1)nc(Nc1ccc3ccccc3c1)c1ncncc12 — remaining activity (enzyme activity, inhibitor, radiometric; 1 µM): 1%
CCN(CC)CCNC(=O)c1c(C)[nH]c(/C=C2\C(=O)Nc3ccc(F)cc32)c1C — inhibition (enzyme activity, inhibitor; 10 µM): 59%
O=C(O)c1ccc2c(c1)nc(Nc1ccccc1)c1ccncc12 — remaining activity (enzyme activity, inhibitor, radiometric; 1 µM): 30%
COc1cc2c(N3CCN(C(=O)Nc4ccc(OC(C)C)cc4)CC3)ncnc2cc1OCCCN1CCCCC1 — remaining signal (cell-free assay; 0.5 µM): 98.9%
